The source of these data is ChEMBL document CHEMBL4342471, “Discovery of Thieno[2,3-d]pyrimidine-Based Hydroxamic Acid Derivatives as Bromodomain-Containing Protein 4/Histone Deacetylase Dual Inhibitors Induce Autophagic Cell Death in Colorectal Carcinoma Cells” (J Med Chem, 2020).

Data set [1] relates to HCT-116. In words: Antiproliferative activity against human HCT116 cells assessed as reduction in cell viability measured after 24 to 48 hrs by MTT assay. In kind it is functional, cell-based. Background: Formazan colour is commonly taken as a measure of viable cells.
Data set [2] concerns HCT-116. In words: Induction of apoptosis in human HCT116 cells assessed as early apoptotic cells at 0.2 uM by Annexin-V FITC/propidium iodide staining-based flow cytometry (reference value: 2.8 %). In kind it is functional. On the technique in general: In flow cytometry, cells or beads pass a laser one at a time.
Data set [3] has as its target T1, Bromodomain-containing protein 4 (Homo sapiens, UniProt O60885). Kind of data set: Inhibition of human recombinant His-tagged BRD4 BD1 domain using H-SGRGK(Ac)GGK(Ac)GLGK-(Ac)GGAK(Ac)RHRK(Biotin)-OH as substrate preincubated with enzyme for 30 mins followed by substrate addition measured after 30 mins by AlphaScreen assay. (In general: Bead proximity is the source of the signal in Alpha formats.)

Data set [4] has as its system HCT-116. In words: Induction of apoptosis in human HCT116 cells assessed as late apoptotic cells at 0.5 uM by Annexin-V FITC/propidium iodide staining-based flow cytometry (reference value: 3.51 %). In kind it is functional.
Data set [5] concerns HCT-116. Kind of data set: Induction of apoptosis in human HCT116 cells assessed as necrotic cells at 0.5 uM by Annexin-V FITC/propidium iodide staining-based flow cytometry (reference value: 0.304 %). In kind it is functional.
Data set [6] relates to HCT-116. In words: Induction of cell cycle arrest in human HCT116 cells assessed as cell accumulation at sub-G1 phase at 0.2 to 0.5 uM by flow cytometry. In kind it is functional, cell-based. The method in brief:
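HCT-116 cells treated at 0.2 or 0.5 μM were analysed for cell cycle by flow cytometry, with the sub-G1 population scored.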

Data set [7] has as its target T1, Bromodomain-containing protein 4. In words: Inhibition of BRD4 in human HCT116 cells assessed as reduction in C-myc level at 0.2 to 0.5 uM measured after 24 hrs by Western blot analysis. In kind it is cell-based.
Data set [8] is filed under the species Homo sapiens. In words: Inhibition of BRD4/HDAC in human HCT116 cells assessed as increase in caspase 9 cleavage at 0.2 to 0.5 uM measured after 24 hrs by Western blot analysis. In kind it is cell-based.
Data set [9] deals with T1, Bromodomain-containing protein 4. Kind of data set: Inhibition of BRD4 in human HCT116 cells assessed as induction of autophagic flux by measuring accumulation of LC3-II at 0.5 uM after 24 hrs in presence of auto-phagolysosome inhibitor, bafilomycin-A1 by Western blot analysis. In kind it is cell-based. The procedure, abridged: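 HCT-116 cells received 0.5 μM compound with or without bafilomycin-A1 for 24 hours. LC3 and p62 protein were then analysed by western blot.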

Data set [10] deals with HCT-116. Kind of data set: Antitumor activity against human HCT116 cells xenografted in BALB/cAnNCrl mouse assessed as average tumor growth inhibition at 15 to 30 mg/kg, po administered on day 1 to day 19 relative to control. In kind it is functional. The method in brief: (§1)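 HCT-116 xenografts in mice were given the test agent orally at 15 or 30 mg/kg, with a saline control group, over 19 days. Tumor volume was followed during treatment and tumors were weighed at the end. Body weight was monitored. Inhibition is expressed as treatment-to-control (T/C) ratio.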

The subject of data set [11] is HCT-116. Kind of data set: Antitumor activity against human HCT116 cells xenografted in BALB/cAnNCrl mouse assessed as reduction in tumor volume by measuring T/C ratio at 15 mg/kg, po administered on day 1 to day 19 relative to control. In kind it is functional. The method in brief:
as §1

Data set [12] concerns HCT-116. In words: Antitumor activity against human HCT116 cells xenografted in orally dosed BALB/cAnNCrl mouse assessed as reduction in tumor volume administered on day 1 to day 19 relative to control. In kind it is functional, organism-based. The procedure, abridged: as §1
The test system of data set [13] is Mus musculus. Kind of data set: In vivo inhibition of BRD4 in BALB/cAnNCrl mouse xenografted with human HCT116 cells assessed as decrease in c-Myc expression in tumor tissue at 15 to 30 mg/kg, po administered on day 1 to day 19 measured on day 19 by immunohistochemical analysis. In kind it is functional, organism-based. The method in brief:
(§2)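 HCT-116 xenograft mice were dosed orally at 15 or 30 mg/kg, or 30 mg/kg for reference agents, for 19 days, with vehicle or saline controls. Tumor sections were stained for Ki-67, c-Myc, Ac-H3, BRD4, LC3-II, LIFR and p-STAT3 by immunohistochemistry, and TUNEL staining was used as the apoptosis marker.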

In data set [14] the test system is HCT-116. In words: Antitumor activity against human HCT116 cells xenografted in BALB/cAnNCrl mouse assessed as increase in TUNEL positive apoptotic nuclei in tumor tissue at 15 to 30 mg/kg, po administered on day 1 to day 19 measured on day 19 by TUNEL assay. In kind it is functional, organism-based. The procedure, abridged: as §2
The nature of data set [15]: Toxicity in BALB/cAnNCrl mouse xenografted with human HCT116 cells assessed as effect on liver morphological changes at 15 to 30 mg/kg, po administered on day 1 to day 19 measured on day 19 by hematoxylin and eosin staining based assay. In kind it is organism-based. To be noted: in vivo. The procedure, abridged:
(§3)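 HCT-116 xenograft mice dosed orally at 15 or 30 mg/kg for 19 days, saline as vehicle control; body weights tracked, and main organs sectioned and H&E-stained at study end.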

The nature of data set [16]: Toxicity in BALB/cAnNCrl mouse xenografted with human HCT116 cells assessed as effect on body weight at 15 to 30 mg/kg, po administered on day 1 to day 19 […]. In kind it is organism-based. To be noted: in vivo. The method in brief:
as §3

A short description of data set [17]: Tmax in Sprague-Dawley rat at 30 mg/kg, po measured up to 1440 mins by UPLC-QTOF/MS analysis. In kind it is ADME, organism-based. To be noted: in vivo.
The species entered for data set [18] is Homo sapiens. In words: Inhibition of BRD4/HDAC in human HCT116 cells assessed as inhibition of IL6-JAK-STAT3 signaling pathway by measuring decrease in LIFR expression at 0.5 uM after 24 hrs by Western blot analysis. In kind it is cell-based. The procedure, abridged:
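HCT-116 cells treated 24 h with 0.5 µM, 5.0 µM or 10 µM test agent depending on compound; OSMR, LIFR and downstream pathway proteins detected by western blot.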

Calls of active or inactive are those of the source. The calls are words filed in the database; no cut-off is given here.

Consider `Cc1cc(-c2nc3sc4c(c3c(=O)[nH]2)CCN(C)C4)cc(C)c1OCCCCCC(=O)NO`, for which the half-inhibitory concentration (IC50) (in general, the concentration at which inhibition is half-maximal) in [1] was 450 nM; in [3], 1100 nM. Also, the Activity is 8.2% in data set [2]; 35.8% in data set [4]; 9.75% in data set [5]; “Dose-dependent effect” in data set [12]; “Non-Toxic” in [15]; “Non-Toxic” in [16]. The outcome in [6] and in data set [14] was Active. The inhibition result in data set [7], in [8], in [13] and in [18] was “Active” throughout. The inhibition entry in data set [9] was “inactive”. The “growth inhibition (GI)” value in data set [10] is given as 68.8%. For the same compound, the T/C (commonly the result in the treated group divided by that in the control group, in per cent) in data set [11] is listed as 42.7%. Besides, the Tmax (in general, the time from dosing to the highest level) in data set [17] was 1.53 h.
